ChEMBL document CHEMBL1140345, “Conformational constraint in oxazolidinone antibacterials. Synthesis and structure-activity studies of (azabicyclo[3.1.0]hexylphenyl)oxazolidinones” (2005)
Converted amounts (≈) assume the structure as drawn.

Legend:
[1] = system: Staphylococcus epidermidis; experiment: Minimum inhibitory concentration against methicillin-resistant Staphylococcus epidermidis UC12084
[2] = system: Staphylococcus aureus; experiment: Minimum inhibitory concentration against methicillin, ciprofloxacin, rifampin, imipenem-resistant Staphylococcus aureus UC12673; assay type: functional
In short: (§1)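 MIC determined by standard broth microdilution following the NCCLS M7-A4 approved standard for dilution susceptibility testing of aerobically growing bacteria.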

[3] = system: Haemophilus influenzae; experiment: Minimum inhibitory concentration against ampicillin-reisitant Haemophilus influenzae UC30063; assay type: functional
In short: (§2)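 Broth microdilution MIC following the NCCLS M7-A4 approved standard for dilution susceptibility testing of aerobically growing bacteria. The method is taken as accurate to within one dilution.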

[4] = system: Streptococcus pneumoniae; experiment: Minimum inhibitory concentration against penicillin-susceptible Streptococcus pneumoniae UC9912; assay type: functional
In short: as §2

[5] = system: Staphylococcus aureus; experiment: Minimum inhibitory concentration against methicillin-susceptible Staphylococcus aureus UC9213; assay type: functional
In short: as §1

[6] = system: Enterococcus faecalis; experiment: Minimum inhibitory concentration against Enterococcus faecalis UC9217; assay type: functional
In short: as §2

[7] = system: Escherichia coli; experiment: Minimum inhibitory concentration against Escherichia coli UC6674; assay type: functional
In short: as §2

[8] = system: Haemophilus influenzae; experiment: Minimum inhibitory concentration against ampicillin-reisitant Haemophilus influenzae UC30063; Range is from 4-8 ug/mL; assay type: functional
In short: as §2

[9] = system: Staphylococcus epidermidis; experiment: Minimum inhibitory concentration against methicillin-resistant Staphylococcus epidermidis UC12084; Range is from 0.5-1 ug/mL
[10] = system: Staphylococcus aureus; experiment: Minimum inhibitory concentration against methicillin-susceptible Staphylococcus aureus UC9213; Range is 2-4 ug/mL; assay type: functional
In short: as §1

[11] = system: Enterococcus faecalis; experiment: Minimum inhibitory concentration against Enterococcus faecalis UC9217; Range is 1-2 ug/mL; assay type: functional
In short: as §2

[12] = system: Staphylococcus aureus; experiment: Minimum inhibitory concentration against methicillin, ciprofloxacin, rifampin, imipenem-resistant Staphylococcus aureus UC12673; Range is 1-2 ug/mL; assay type: functional
In short: as §1

[13] = system: Enterococcus faecalis; experiment: Minimum inhibitory concentration against Enterococcus faecalis UC9217; Range is from 2-4 ug/mL; assay type: functional
In short: as §2

[14] = system: Staphylococcus epidermidis; experiment: Minimum inhibitory concentration against methicillin-resistant Staphylococcus epidermidis UC12084; Range is from 1-2 ug/mL
[15] = system: Haemophilus influenzae; experiment: Minimum inhibitory concentration against ampicillin-reisitant Haemophilus influenzae UC30063; Range is from 8-16 ug/mL; assay type: functional
In short: as §2

[16] = system: Streptococcus pneumoniae; experiment: Minimum inhibitory concentration against penicillin-susceptible Streptococcus pneumoniae UC9912; Range is from 0.5-1 ug/mL; assay type: functional
In short: as §2

[17] = system: Streptococcus pneumoniae; experiment: Minimum inhibitory concentration against penicillin-susceptible Streptococcus pneumoniae UC9912; Range is 0.5-1 ug/mL; assay type: functional
In short: as §2

[18] = system: Staphylococcus aureus; experiment: Minimum inhibitory concentration against methicillin, ciprofloxacin, rifampin, imipenem-resistant Staphylococcus aureus UC12673; Range is 2-4 ug/mL; assay type: functional
In short: as §1

[19] = system: Staphylococcus epidermidis; experiment: Minimum inhibitory concentration against methicillin-resistant Staphylococcus epidermidis UC12084; Range is 1-2 ug/mL
[20] = system: Streptococcus pneumoniae; experiment: Minimum inhibitory concentration against penicillin-susceptible Streptococcus pneumoniae UC9912; Range is 1-2 ug/mL; assay type: functional
In short: as §2

[21] = Haemophilus influenzae, read-out: MIC
[22] = Streptococcus pneumoniae, read-out: MIC

Row | SMILES | MIC [1] | MIC [2] | MIC [3, 21] | MIC [4, 22] | MIC [5] | MIC [6] | MIC [7] | other results
1 | CC(=O)NC[C@H]1CN(c2cc(F)c(N3C[C@@H]4[C@H](C3)[C@H]4C(=O)Nc3ccc4c(c3)OCO4)c(F)c2)C(=O)O1 | 0.5 mg/L (≈ 0.972 µM) | 1 mg/L (≈ 1.94 µM) | > 64 mg/L | 0.5 mg/L (≈ 0.972 µM) | 1 mg/L (≈ 1.94 µM) | 1 mg/L (≈ 1.94 µM) |  | 
2 | CC(=O)NC[C@H]1CN(c2cc(F)c(N3C[C@@H]4[C@H](C3)[C@H]4NS(C)(=O)=O)c(F)c2)C(=O)O1 | 1 mg/L (≈ 2.25 µM) | 4 mg/L (≈ 9 µM) | 32 mg/L (≈ 72 µM) | 1 mg/L (≈ 2.25 µM) | 4 mg/L (≈ 9 µM) | 2 mg/L (≈ 4.5 µM) | > 64 mg/L | 
3 | CC(=O)NC[C@H]1CN(c2ccc(N3C[C@H]4C[C@H]4C3)c(F)c2)C(=O)O1 | 1 mg/L (≈ 3 µM) | 2 mg/L (≈ 6 µM) | 32 mg/L (≈ 96 µM) | 1 mg/L (≈ 3 µM) | 2 mg/L (≈ 6 µM) | 2 mg/L (≈ 6 µM) | > 64 mg/L | 
4 | N[C@@H]1[C@H]2CN(c3c(F)cc(N4C[C@H](CNC(=O)C(F)F)OC4=O)cc3F)C[C@@H]12 | 2 mg/L (≈ 4.97 µM) | 2 mg/L (≈ 4.97 µM) | 8 mg/L (≈ 19.9 µM) | 1 mg/L (≈ 2.49 µM) | 4 mg/L (≈ 9.94 µM) | 2 mg/L (≈ 4.97 µM) |  | 
5 | CC(=O)NC[C@H]1CN(c2cc(F)c(N3C[C@@H]4[C@H](C3)[C@H]4C(=O)O)c(F)c2)C(=O)O1 |  | 1 mg/L (≈ 2.53 µM) |  | 1 mg/L (≈ 2.53 µM) | 2 mg/L (≈ 5.06 µM) | 1 mg/L (≈ 2.53 µM) | > 64 mg/L | MIC [8]: 8 mg/L (≈ 20.2 µM); MIC [9]: 1 mg/L (≈ 2.53 µM)
6 | CC(=O)NC[C@H]1CN(c2cc(F)c(N3C[C@@H]4[C@H](C3)[C@H]4C(=O)NCc3ccccn3)c(F)c2)C(=O)O1 | 1 mg/L (≈ 2.06 µM) | 4 mg/L (≈ 8.24 µM) | > 64 mg/L | 0.5 mg/L (≈ 1.03 µM) | 4 mg/L (≈ 8.24 µM) | 1 mg/L (≈ 2.06 µM) |  | 
7 | CC(=O)NC[C@H]1CN(c2cc(F)c(N3C[C@@H]4[C@@H](O)[C@@H]4C3)c(F)c2)C(=O)O1 | 1 mg/L (≈ 2.72 µM) |  | 16 mg/L (≈ 43.6 µM) | 1 mg/L (≈ 2.72 µM) |  |  | > 64 mg/L | MIC [10]: 4 mg/L (≈ 10.9 µM); MIC [11]: 2 mg/L (≈ 5.44 µM); MIC [12]: 2 mg/L (≈ 5.44 µM)
8 | CC(=O)NC[C@H]1CN(c2cc(F)c(N3C[C@@H]4[C@H](C3)[C@H]4C(=O)NCc3ccco3)c(F)c2)C(=O)O1 | 1 mg/L (≈ 2.11 µM) | 2 mg/L (≈ 4.22 µM) | > 64 mg/L | 0.5 mg/L (≈ 1.05 µM) | 2 mg/L (≈ 4.22 µM) | 1 mg/L (≈ 2.11 µM) |  | 
9 | CC(=O)NC[C@H]1CN(c2cc(F)c(N3C[C@@H]4[C@H](C3)[C@H]4C(N)=O)c(F)c2)C(=O)O1 | 2 mg/L (≈ 5.07 µM) | 4 mg/L (≈ 10.1 µM) | 32 mg/L (≈ 81.1 µM) | 1 mg/L (≈ 2.54 µM) | 4 mg/L (≈ 10.1 µM) | 2 mg/L (≈ 5.07 µM) | > 64 mg/L | 
10 | O=C(NC[C@H]1CN(c2cc(F)c(N3C[C@@H]4[C@H](C3)[C@H]4C(=O)O)c(F)c2)C(=O)O1)C(Cl)Cl | 0.5 mg/L (≈ 1.08 µM) | 0.5 mg/L (≈ 1.08 µM) | 4 mg/L (≈ 8.62 µM) | 0.5 mg/L (≈ 1.08 µM) | 1 mg/L (≈ 2.15 µM) | 0.5 mg/L (≈ 1.08 µM) |  | 
11 | CCC(=O)NC[C@H]1CN(c2cc(F)c(N3C[C@@H]4[C@@H](N)[C@@H]4C3)c(F)c2)C(=O)O1 |  | 4 mg/L (≈ 10.5 µM) |  |  | 4 mg/L (≈ 10.5 µM) |  |  | MIC [13]: 4 mg/L (≈ 10.5 µM); MIC [14]: 2 mg/L (≈ 5.26 µM); MIC [15]: 16 mg/L (≈ 42.1 µM); MIC [16]: 1 mg/L (≈ 2.63 µM)
12 | O=C(NC[C@H]1CN(c2cc(F)c(N3C[C@@H]4[C@H](C3)[C@H]4C(=O)O)c(F)c2)C(=O)O1)C(F)F | 0.5 mg/L (≈ 1.16 µM) | 0.5 mg/L (≈ 1.16 µM) | 4 mg/L (≈ 9.27 µM) | 1 mg/L (≈ 2.32 µM) | 1 mg/L (≈ 2.32 µM) | 0.5 mg/L (≈ 1.16 µM) |  | 
13 | CC(=O)NC[C@H]1CN(c2cc(F)c(N3C[C@@H]4[C@H](C3)[C@H]4NC=O)c(F)c2)C(=O)O1 | 1 mg/L (≈ 2.54 µM) |  | 32 mg/L (≈ 81.1 µM) |  |  | 2 mg/L (≈ 5.07 µM) | > 64 mg/L | MIC [10]: 4 mg/L (≈ 10.1 µM); MIC [17]: 1 mg/L (≈ 2.54 µM); MIC [18]: 4 mg/L (≈ 10.1 µM)
14 | CC(=O)NC[C@H]1CN(c2cc(F)c(N3C[C@@H]4[C@@H](N)[C@@H]4C3)c(F)c2)C(=O)O1 (stereo in doubt) | 1 mg/L (≈ 2.73 µM) | 4 mg/L (≈ 10.9 µM) |  |  | 8 mg/L (≈ 21.8 µM) | 4 mg/L (≈ 10.9 µM) | > 64 mg/L | MIC [3]: 32 mg/L (≈ 87.3 µM); MIC [4]: 1 mg/L (≈ 2.73 µM)
15 | CCC(=O)NC[C@H]1CN(c2cc(F)c(N3C[C@@H]4[C@H](C3)[C@H]4C(=O)O)c(F)c2)C(=O)O1 |  | 1 mg/L (≈ 2.44 µM) | 8 mg/L (≈ 19.5 µM) |  | 2 mg/L (≈ 4.89 µM) | 1 mg/L (≈ 2.44 µM) |  | MIC [19]: 2 mg/L (≈ 4.89 µM); MIC [20]: 2 mg/L (≈ 4.89 µM)
